# Data published in ChEMBL document CHEMBL4665627 (Eur J Med Chem, 2019).
# Assays:
# Assay type in all cases: functional
# [1] = tested on: Pseudomonas aeruginosa; assay: Antibacterial activity against Pseudomonas aeruginosa assessed as inhibition of bacterial growth after 24 hrs by CLSI protocol based two fold serial dilution method
# Outline: (§1)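 Two-fold serial broth dilution in 96-well plates following CLSI; MIC (mM) taken as the lowest concentration giving complete growth inhibition; MIC values from three independent experiments.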
# [2] = tested on: Candida parapsilosis; assay: Antifungal activity against Candida parapsilosis ATCC 22019 assessed as inhibition of fungal growth after 24 hrs by CLSI protocol based two fold serial dilution method; settings: Lodderomyces parapsilosis; outline: as §1
# [3] = tested on: Aspergillus fumigatus; assay: Antifungal activity against Aspergillus fumigatus assessed as inhibition of fungal growth after 24 hrs by CLSI protocol based two fold serial dilution method; outline: as §1
# [4] = tested on: Candida tropicalis; assay: Antifungal activity against Candida tropicalis assessed as inhibition of fungal growth after 24 hrs by CLSI protocol based two fold serial dilution method; outline: as §1
# [5] = tested on: Candida albicans; assay: Antifungal activity against Candida albicans ATCC 90023 assessed as inhibition of fungal growth after 24 hrs by CLSI protocol based two fold serial dilution method; outline: as §1
# [6] = tested on: Candida albicans; assay: Antifungal activity against Candida albicans assessed as inhibition of fungal growth after 24 hrs by CLSI protocol based two fold serial dilution method; outline: as §1
# [7] = tested on: Acinetobacter baumannii; assay: Antibacterial activity against Acinetobacter baumannii assessed as inhibition of bacterial growth after 24 hrs by CLSI protocol based two fold serial dilution method; outline: as §1
# [8] = tested on: Pseudomonas aeruginosa; assay: Antibacterial activity against Pseudomonas aeruginosa ATCC 27853 assessed as inhibition of bacterial growth after 24 hrs by CLSI protocol based two fold serial dilution method; outline: as §1
# [9] = tested on: Escherichia coli; assay: Antibacterial activity against Escherichia coli ATCC 25922 assessed as inhibition of bacterial growth after 24 hrs by CLSI protocol based two fold serial dilution method; outline: as §1
# [10] = tested on: Escherichia coli; assay: Antibacterial activity against Escherichia coli assessed as inhibition of bacterial growth after 24 hrs by CLSI protocol based two fold serial dilution method; outline: as §1
# [11] = tested on: Klebsiella pneumoniae; assay: Antibacterial activity against Klebsiella pneumoniae assessed as inhibition of bacterial growth after 24 hrs by CLSI protocol based two fold serial dilution method; outline: as §1
# [12] = tested on: Staphylococcus aureus; assay: Antibacterial activity against Staphylococcus aureus ATCC 29213 assessed as inhibition of bacterial growth after 24 hrs by CLSI protocol based two fold serial dilution method
# [13] = tested on: Staphylococcus aureus; assay: Antibacterial activity against Staphylococcus aureus ATCC 25923 assessed as inhibition of bacterial growth after 24 hrs by CLSI protocol based two fold serial dilution method; outline: as §1
# [14] = tested on: Staphylococcus aureus; assay: Antibacterial activity against Staphylococcus aureus assessed as inhibition of bacterial growth after 24 hrs by CLSI protocol based two fold serial dilution method; outline: as §1
# [15] = tested on: Enterococcus faecalis; assay: Antibacterial activity against Enterococcus faecalis assessed as inhibition of bacterial growth after 24 hrs by CLSI protocol based two fold serial dilution method; outline: as §1
# [16] = tested on: Staphylococcus aureus; assay: Antibacterial activity against methicillin-resistant Staphylococcus aureus N315 assessed as inhibition of bacterial growth after 24 hrs by CLSI protocol based two fold serial dilution method
SMILES,MIC [1] [µM],MIC [2] [µM],MIC [3] [µM],MIC [4] [µM],MIC [5] [µM],MIC [6] [µM],MIC [7] [µM],MIC [8] [µM],MIC [9] [µM],MIC [10] [µM],MIC [11] [µM],MIC [12] [µM],MIC [13] [µM],MIC [14] [µM],MIC [15] [µM],MIC [16] [µM]
CCn1cc(-c2csc(N)n2)c(=O)c2cc(N3CCN(CC(C)=O)CC3)c(Cl)cc21,288,288,575,288,144,575,288,36,288,1150,72,575,288,144,288,72
CCn1cc(-c2csc(N)n2)c(=O)c2cc(F)c(N3CCN(C)CC3)cc21,331,331,331,661,165,165,331,165,165,661,83,331,41,165,331,331
CCN1CCN(c2cc3c(cc2F)c(=O)c(-c2csc(N)n2)cn3CC)CC1,319,80,160,40,319,319,319,160,160,319,160,638,80,319,319,319
CCn1cc(-c2csc(N)n2)c(=O)c2cc(F)c(N3CCN(Cc4ccc(F)cc4)CC3)cc21,1060,67,266,133,17,133,266,67,33,67,266,532,133,133,67,67
CCCCCCCCCCCCN1CCN(c2cc3c(cc2F)c(=O)c(-c2csc(N)n2)cn3CC)CC1,473,473,473,236,946,473,473,473,946,473,946,946,946,473,946,946
CCOC(=O)CN1CCN(c2cc3c(=O)c(-c4csc(N)n4)cn(CC)c3cc2Cl)CC1,269,135,539,135,67,269,135,269,1080,269,67,539,135,135,539,67
CCn1cc(-c2csc(N)n2)c(=O)c2cc(F)c(N3CCN(CC(=O)N(C)C)CC3)cc21,279,279,70,70,140,70,140,70,70,140,35,70,17,35,140,70
CCn1cc(-c2csc(N)n2)c(=O)c2cc(F)c(N3CCN(CC(=O)N(C(C)C)C(C)C)CC3)cc21,249,996,498,498,498,996,249,249,498,498,498,249,249,62,249,124
CCn1cc(-c2csc(N)n2)c(=O)c2cc(F)c(N3CCN(CC(C)=O)CC3)cc21,597,298,597,298,37,597,298,149,298,597,37,298,19,37,149,298
CCn1cc(-c2csc(N)n2)c(=O)c2cc(N3CCN(c4cc5c(cc4F)c(=O)c(-c4csc(N)n4)cn5CC)CC3)c(Cl)cc21,757,757,189,757,757,757,757,757,757,189,379,757,757,757,757,757
CCCCCCN1CCN(c2cc3c(cc2F)c(=O)c(-c2csc(N)n2)cn3CC)CC1,280,560,1120,560,1120,1120,70,140,140,134,140,280,140,140,70,280
CCn1cc(-c2csc(N)n2)c(=O)c2cc(N3CCNCC3)c(Cl)cc21,41,1320,164,329,164,329,1320,658,164,329,164,329,82,82,329,658
CCn1cc(-c2csc(N)n2)c(=O)c2cc(F)c(N3CCN(Cc4ccc(Cl)c(Cl)c4)CC3)cc21,482,8,241,482,482,482,482,241,15,241,241,241,241,482,30,15
CCn1cc(-c2csc(N)n2)c(=O)c2cc(F)c(N3CCN(Cc4ccc(Cl)cc4Cl)CC3)cc21,241,15,482,482,482,482,482,121,482,241,241,241,60,482,121,15
CCn1cc(-c2csc(N)n2)c(=O)c2cc(F)c(N3CCN(CC(C)O)CC3)cc21 (stereo not drawn),148,148,37,297,148,148,19,5,37,594,9,148,148,37,297,148
OC(Cn1cncn1)(Cn1cncn1)c1ccc(F)cc1F [FLUCONAZOLE],,13,836,26,7,13,,,,,,,,,,
CCn1cc(-c2csc(N)n2)c(=O)c2cc(F)c(N3CCN(CC(=O)N(CCO)CCO)CC3)cc21,62,31,15,62,8,62,62,62,15,62,62,62,8,124,15,62
CCOC(=O)CN1CCN(c2cc3c(cc2F)c(=O)c(-c2csc(N)n2)cn3CC)CC1,139,279,558,139,70,70,35,70,558,279,139,139,17,70,279,139
CCn1cc(-c2csc(N)n2)c(=O)c2cc(F)c(N3CCN(C=O)CC3)cc21,638,160,638,638,166,160,319,80,160,638,319,638,160,638,319,638
